The target of experiment [1] is DNA polymerase I, thermostable (Thermus aquaticus) (UniProt P19821). The experiment is described as follows: Inhibition of TAQ polymerase activity at 2 uM. Put shortly: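 PCR with TS forward primer, NT reverse primer (0.5 µM), TSNT template (200 pM), 1 mM MgCl₂, 20 µM dNTPs and 1.25 U Taq, plus compound. Run: 92 °C 2 min, then 33 cycles of 92/52/72 °C. 36 bp product resolved on 10% polyacrylamide gel, stained with SYBR Green I.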

In experiment [2] the target is Telomerase reverse transcriptase (Homo sapiens, UniProt O14746). Nature of the experiment: Inhibition of telomerase activity from human A2780 cells. The format is functional, cell-based. Put shortly:
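TRAP assay with A2780 protein extract, Bradford-quantified. ACX primer (1 µM) and Taq added, 33 PCR cycles. Products on 10% PAGE with SYBR Green I, quantified by gel scanning against a no-protein or heat-inactivated control. Result reported as telEC50.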

In experiment [3] the test system is MCF7. Nature of the experiment: Cytotoxicity in human MCF7 cells by SRB assay. The format is functional, cell-based.
The next experiment concerns Nucleic Acid. The experiment is described as follows: Ratio of binding constant of compound binding to human quadruplex DNA over that of duplex DNA. The format is nucleic-acid assay. Summed up:
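Streptavidin-chip SPR (BIAcore 2000/3000) with biotinylated quadruplex or -AATT- duplex DNA loaded at 25 nM. Run in HEPES buffer pH 7.4 (0.20 M KCl, 3 mM EDTA, P20) at 25 °C. Steady-state RU from sensorgram plateaus, flow 10–30 µL/min, plotted against free compound concentration to fit binding constants. Value is the ratio of quadruplex to duplex constants.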

Another experiment relates to IMR-90. Nature of the experiment: Cytotoxicity in human IMR90 cells by SRB assay. In kind it is functional, cell-based.
In experiment [4] the test system is MCF7. Nature of the experiment: Increase in senescence in MCF7 cells by staining with SA-beta-Gal at 1 uM. In kind it is functional, cell-based. Conditions: Homo sapiens. Put shortly: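 MCF7 cells in DMEM, counted and reseeded on day 1, treated that day and re-dosed on day 4 each week, over 4 weeks. Weekly, 1 × 10⁵ cells seeded with compound for about 24 h, then fixed and stained with X-gal solution (citrate/phosphate pH 6.0, ferro/ferricyanide) overnight at 37 °C. Blue cells counted by light microscopy as percentage of total versus vehicle control.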

pEC50, pIC50: −log10 of the molar value. Active and inactive are the calls of the source. The rule behind the calls is not given here.

Chain of DNA polymerase I, thermostable (Thermus aquaticus) (P19821 whole entry): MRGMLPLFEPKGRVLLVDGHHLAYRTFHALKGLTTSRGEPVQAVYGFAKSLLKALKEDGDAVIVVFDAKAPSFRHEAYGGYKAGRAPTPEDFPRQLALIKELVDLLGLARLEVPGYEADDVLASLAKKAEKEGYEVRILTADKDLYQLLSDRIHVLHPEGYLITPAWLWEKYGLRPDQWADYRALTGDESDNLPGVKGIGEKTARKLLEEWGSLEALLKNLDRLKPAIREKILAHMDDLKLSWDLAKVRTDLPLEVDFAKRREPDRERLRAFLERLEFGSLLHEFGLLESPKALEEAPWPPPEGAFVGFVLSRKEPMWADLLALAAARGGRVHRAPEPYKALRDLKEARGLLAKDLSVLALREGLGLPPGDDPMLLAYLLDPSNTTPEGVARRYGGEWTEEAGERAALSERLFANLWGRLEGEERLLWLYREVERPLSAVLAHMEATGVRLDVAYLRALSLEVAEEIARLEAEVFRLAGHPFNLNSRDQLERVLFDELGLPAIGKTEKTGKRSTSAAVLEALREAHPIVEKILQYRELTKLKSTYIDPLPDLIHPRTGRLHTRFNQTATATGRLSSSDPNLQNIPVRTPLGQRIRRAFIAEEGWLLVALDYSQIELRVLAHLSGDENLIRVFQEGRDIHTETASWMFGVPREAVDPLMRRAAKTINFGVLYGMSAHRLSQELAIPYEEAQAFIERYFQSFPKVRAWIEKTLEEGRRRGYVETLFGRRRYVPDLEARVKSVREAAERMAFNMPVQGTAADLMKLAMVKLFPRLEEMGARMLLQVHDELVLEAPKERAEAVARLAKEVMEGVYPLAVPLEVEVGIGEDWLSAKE
Chain of Telomerase reverse transcriptase (O14746 whole entry): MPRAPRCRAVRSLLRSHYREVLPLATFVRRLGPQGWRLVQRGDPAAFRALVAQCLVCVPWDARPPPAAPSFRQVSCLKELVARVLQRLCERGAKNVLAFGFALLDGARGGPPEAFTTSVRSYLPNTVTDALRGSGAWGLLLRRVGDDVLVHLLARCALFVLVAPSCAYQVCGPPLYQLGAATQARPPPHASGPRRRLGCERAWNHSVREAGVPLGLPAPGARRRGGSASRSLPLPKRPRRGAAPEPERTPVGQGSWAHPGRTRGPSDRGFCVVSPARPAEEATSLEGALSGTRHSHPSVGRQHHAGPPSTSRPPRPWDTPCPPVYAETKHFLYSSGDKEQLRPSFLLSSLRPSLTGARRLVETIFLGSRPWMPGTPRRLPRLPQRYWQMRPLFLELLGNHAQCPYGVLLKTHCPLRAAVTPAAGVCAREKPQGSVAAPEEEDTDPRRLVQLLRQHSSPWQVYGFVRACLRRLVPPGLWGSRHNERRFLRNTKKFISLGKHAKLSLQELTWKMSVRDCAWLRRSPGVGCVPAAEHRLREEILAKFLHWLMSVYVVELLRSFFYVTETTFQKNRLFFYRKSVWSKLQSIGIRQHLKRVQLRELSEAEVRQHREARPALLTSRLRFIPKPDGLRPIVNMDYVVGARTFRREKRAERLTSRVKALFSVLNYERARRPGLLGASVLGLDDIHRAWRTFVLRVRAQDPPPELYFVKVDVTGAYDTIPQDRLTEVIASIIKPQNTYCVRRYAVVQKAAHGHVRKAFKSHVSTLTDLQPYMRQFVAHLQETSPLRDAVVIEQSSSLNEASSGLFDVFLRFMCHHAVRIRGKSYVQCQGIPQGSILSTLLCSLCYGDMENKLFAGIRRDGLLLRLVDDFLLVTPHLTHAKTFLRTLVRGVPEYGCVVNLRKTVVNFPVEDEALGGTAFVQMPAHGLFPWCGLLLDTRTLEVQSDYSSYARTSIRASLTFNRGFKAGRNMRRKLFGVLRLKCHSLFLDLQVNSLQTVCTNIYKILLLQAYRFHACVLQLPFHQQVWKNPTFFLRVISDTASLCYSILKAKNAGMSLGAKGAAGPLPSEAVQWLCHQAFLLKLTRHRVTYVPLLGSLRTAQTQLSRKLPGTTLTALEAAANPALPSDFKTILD

For the molecule `CN(C)c1ccc(Nc2c3ccc(NC(=O)CCCCN4CCCC4)cc3nc3cc(NC(=O)CCCCN4CCCC4)ccc23)cc1`, the inhibition in experiment [1] is < 25%. This molecule also showed a negative-log EC50 (pEC50) in experiment [2] of 5.71. Moreover, the pIC50 with MCF7 [3] and with IMR-90 was < 4.60 each time. Moreover, in the experiment on Nucleic Acid, the Ratio is 4.5.
`O=C(CCCN1CCCC1)Nc1ccc(Nc2c3ccc(NC(=O)CCN4CCCC4)cc3nc3cc(NC(=O)CCN4CCCC4)ccc23)cc1` had a pEC50 in experiment [2] of 6.93. The pIC50 with MCF7 [3] and in the experiment with IMR-90 was < 4.60 throughout. Moreover, the Ratio in the experiment on Nucleic Acid stood at 12.8.
Turning to `O=C(CCCCCN1CCCC1)Nc1ccc2c(Nc3ccc(NC(=O)CCN4CCCC4)cc3)c3ccc(NC(=O)CCCCCN4CCCC4)cc3nc2c1`, the negative-log EC50 (pEC50) in experiment [2] is 6.84. Moreover, the negative logarithm of the IC50 (pIC50) in the experiment on MCF7 [3] and with IMR-90 was < 4.60 throughout. Also, the Ratio with Nucleic Acid came out at 72.
On to `O=C(CCN1CCCC1)Nc1ccc(Nc2c3ccc(NC(=O)CCN4CCCC4)cc3nc3cc(NC(=O)CCN4CCCC4)ccc23)cc1`, for which the pEC50 in experiment [2] is 7.17. Besides, the negative logarithm of the IC50 (pIC50) in the experiment on MCF7 [3] and in the experiment with IMR-90 was < 4.60 in each case. Also, in the experiment on Nucleic Acid, the Ratio is 29.
Regarding `CN(C)c1ccc(Nc2c3ccc(NC(=O)CCN4CCCC4)cc3nc3cc(NC(=O)CCN4CCCC4)ccc23)cc1`, the inhibition in experiment [1] is < 25%. Besides, the Ratio with Nucleic Acid was 31. Also, the negative logarithm of the IC50 (pIC50) in the experiment with IMR-90 was < 4.60.
In the case of `CN(C)c1ccc(Nc2c3ccc(NC(=O)CCCN4CCCC4)cc3nc3cc(NC(=O)CCCN4CCCC4)ccc23)cc1`, in experiment [1], the inhibition was < 25%. In addition, the outcome in the experiment with MCF7 [4] was Active. Further, the pEC50 in experiment [2] is 7.00. The pIC50 is 5.06 in the experiment on MCF7 [3] and < 4.60 in the experiment with IMR-90. The Ratio in the experiment on Nucleic Acid was found to be 48.
For `O=C(CCCN1CCCC1)Nc1ccc2c(Nc3ccc(NC(=O)CCN4CCCC4)cc3)c3ccc(NC(=O)CCCN4CCCC4)cc3nc2c1`, in experiment [2], the pEC50 is 6.49. Further, the negative-log IC50 (pIC50) with MCF7 [3] and in the experiment on IMR-90 was < 4.60 each time. Besides, the Ratio with Nucleic Acid was 0.6.
As to `O=C(CCN1CCCC1)Nc1ccc(Nc2c3ccccc3nc3ccccc23)cc1`, the pEC50 in experiment [2] was < 4.70.
In experiment [2], `O=C(CCCCN1CCCC1)Nc1ccc2c(Nc3ccc(NC(=O)CCN4CCCC4)cc3)c3ccc(NC(=O)CCCCN4CCCC4)cc3nc2c1` gave a pEC50 of 6.59. Also, the pIC50 in the experiment on MCF7 [3] and in the experiment with IMR-90 was < 4.60 each time. For the same molecule, the Ratio in the experiment with Nucleic Acid came to 1.6.
In turn, `O=C(CCN1CCCC1)Nc1ccc2c(Nc3ccc(NC(=O)CN4CCCC4)cc3)c3ccc(NC(=O)CCN4CCCC4)cc3nc2c1` gave a negative logarithm of the EC50 (pEC50) in experiment [2] of 6.78. Also, the pIC50 in the experiment with MCF7 [3] and in the experiment on IMR-90 was < 4.60 throughout. Besides, the Ratio in the experiment with Nucleic Acid turned out to be 10.9.
In turn, `O=C(CN1CCCC1)Nc1ccc2cc3ccc(NC(=O)CN4CCCC4)cc3nc2c1` showed a negative logarithm of the EC50 (pEC50) in experiment [2] of 5.28. Besides, in the experiment with Nucleic Acid, the Ratio was found to be 1.2.
Turning to `CN(C)c1ccc(Nc2c3ccc(NC(=O)CCCCCN4CCCC4)cc3nc3cc(NC(=O)CCCCCN4CCCC4)ccc23)cc1`, the inhibition in experiment [1] is < 25%. In experiment [2], the negative-log EC50 (pEC50) was 5.16. Also, the pIC50 in the experiment with MCF7 [3] and in the experiment with IMR-90 was < 4.60 throughout. For the same molecule, the Ratio in the experiment on Nucleic Acid was 5.8.

These data come from ChEMBL document CHEMBL1147736, “Trisubstituted acridines as G-quadruplex telomere targeting agents. Effects of extensions of the 3,6- and 9-side chains on quadruplex binding, telomerase activity, and cell proliferation” (J Med Chem, 2006).
